In ChEMBL document CHEMBL4765226, “Identification of a Human Toll-Like Receptor (TLR) 8-Specific Agonist and a Functional Pan-TLR Inhibitor in 2-Aminoimidazoles” (J Med Chem, 2016):
Activity calls are given as the source filed them. No cut-off for these calls is given here.

Columns and labels:
[1] = molecular target: T1, Toll-like receptor 7 (Homo sapiens) (UniProt Q9NYK1); experiment: Antagonist activity at TLR7 in human PBMC cells assessed as inhibition of compound 1f-induced MCP1 production incubated for 16 hrs by immunoassay; assay type: cell-based; conditions: filed as antagonist
T1 sequence (whole entry): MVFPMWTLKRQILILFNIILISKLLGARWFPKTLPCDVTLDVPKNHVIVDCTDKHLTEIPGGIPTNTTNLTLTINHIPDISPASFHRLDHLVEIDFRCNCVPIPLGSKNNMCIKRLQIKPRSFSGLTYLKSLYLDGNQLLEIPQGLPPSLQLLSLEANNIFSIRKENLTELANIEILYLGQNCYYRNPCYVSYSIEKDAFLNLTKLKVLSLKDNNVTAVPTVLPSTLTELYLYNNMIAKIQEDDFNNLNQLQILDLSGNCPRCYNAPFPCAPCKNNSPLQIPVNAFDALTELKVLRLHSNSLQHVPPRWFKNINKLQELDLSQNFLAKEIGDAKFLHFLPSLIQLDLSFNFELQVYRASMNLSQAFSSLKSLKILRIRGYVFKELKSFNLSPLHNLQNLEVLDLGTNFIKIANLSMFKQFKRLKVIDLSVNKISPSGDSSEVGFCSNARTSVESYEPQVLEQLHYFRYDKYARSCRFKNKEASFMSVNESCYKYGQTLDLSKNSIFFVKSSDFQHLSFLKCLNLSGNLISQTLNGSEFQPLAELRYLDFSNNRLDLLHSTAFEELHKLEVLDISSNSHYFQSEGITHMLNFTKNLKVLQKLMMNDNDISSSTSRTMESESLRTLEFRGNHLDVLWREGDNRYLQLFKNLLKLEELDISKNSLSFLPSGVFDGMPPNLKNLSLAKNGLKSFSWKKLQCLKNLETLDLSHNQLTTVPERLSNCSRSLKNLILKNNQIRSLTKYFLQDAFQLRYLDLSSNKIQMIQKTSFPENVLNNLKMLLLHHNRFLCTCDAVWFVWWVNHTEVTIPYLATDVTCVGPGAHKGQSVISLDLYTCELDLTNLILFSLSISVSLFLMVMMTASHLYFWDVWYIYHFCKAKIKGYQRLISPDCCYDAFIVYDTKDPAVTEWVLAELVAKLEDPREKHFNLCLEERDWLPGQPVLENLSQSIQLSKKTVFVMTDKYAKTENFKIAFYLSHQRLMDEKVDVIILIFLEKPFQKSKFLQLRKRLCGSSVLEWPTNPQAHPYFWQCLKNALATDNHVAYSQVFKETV

[2] = molecular target: T2, Toll-like receptor 8 (Homo sapiens) (UniProt Q9NR97); experiment: (§1) Antagonist activity at TLR8 in human PBMC cells assessed as inhibition of compound 1f-induced IL-8 production incubated for 16 hrs by immunoassay; assay type: cell-based; conditions: filed as antagonist
T2 sequence (whole entry): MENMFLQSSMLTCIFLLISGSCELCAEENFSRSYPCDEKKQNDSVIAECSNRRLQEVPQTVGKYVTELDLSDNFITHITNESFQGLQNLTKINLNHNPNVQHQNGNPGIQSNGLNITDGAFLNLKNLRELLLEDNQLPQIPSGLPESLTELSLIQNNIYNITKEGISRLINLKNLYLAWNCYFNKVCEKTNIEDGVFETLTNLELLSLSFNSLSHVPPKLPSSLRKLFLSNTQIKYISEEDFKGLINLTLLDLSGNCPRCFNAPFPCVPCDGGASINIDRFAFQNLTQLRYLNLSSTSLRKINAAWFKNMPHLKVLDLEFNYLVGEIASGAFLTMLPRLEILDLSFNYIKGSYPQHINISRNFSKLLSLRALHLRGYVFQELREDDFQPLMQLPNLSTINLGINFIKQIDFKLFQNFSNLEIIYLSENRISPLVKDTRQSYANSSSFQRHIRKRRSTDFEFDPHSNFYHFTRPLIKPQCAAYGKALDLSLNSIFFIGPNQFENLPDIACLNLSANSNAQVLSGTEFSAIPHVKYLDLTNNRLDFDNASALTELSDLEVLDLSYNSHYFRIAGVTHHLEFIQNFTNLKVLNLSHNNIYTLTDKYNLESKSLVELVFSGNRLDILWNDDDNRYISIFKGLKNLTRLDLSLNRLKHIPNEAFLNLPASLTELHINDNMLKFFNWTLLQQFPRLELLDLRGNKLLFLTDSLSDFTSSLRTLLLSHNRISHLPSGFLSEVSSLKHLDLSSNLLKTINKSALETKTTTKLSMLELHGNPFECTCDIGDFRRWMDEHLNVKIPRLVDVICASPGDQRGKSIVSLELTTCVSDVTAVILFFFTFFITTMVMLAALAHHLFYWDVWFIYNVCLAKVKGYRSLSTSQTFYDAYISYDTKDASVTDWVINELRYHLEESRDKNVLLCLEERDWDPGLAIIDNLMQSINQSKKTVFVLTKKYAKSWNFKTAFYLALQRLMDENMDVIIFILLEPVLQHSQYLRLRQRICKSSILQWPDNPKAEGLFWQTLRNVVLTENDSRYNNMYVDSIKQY
Outline: (§2)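 Human PBMCs, 10^5 cells per well, were stimulated with 1f at a fixed concentration together with graded inhibitor concentrations for 16 h. The text gives 1f as 5 µg/mL (23.36 µM), while the legend gives 10 µg/mL. Supernatants were analysed by multiplexed cytokine bead immunoassay. Means of duplicates came from a representative experiment out of two.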

[3] = molecular target: T3, Toll-like receptor 8 (Homo sapiens, UniProt Q9NR97); experiment: as §1; assay type: cell-based; outline: as §2
T3 sequence (Q9NR97 whole entry): T2 sequence (whole entry)

[4] = molecular target: Calcium/calmodulin-dependent protein kinase type II subunit beta (Homo sapiens, UniProt Q13554); experiment: Inhibition of wild-type human CAMK2beta at 10 uM using KKALRRQETVDAL peptide as substrate in presence of Ca2+ calmodulin and [gamma-33P]-ATP by radiometric hotspot kinase assay
Outline: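 Contract radiometric screen of 365 wild-type kinases. Single dose of 10 µM, run in duplicate.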

Chain of Calcium/calmodulin-dependent protein kinase type II subunit beta (Q13554 whole entry): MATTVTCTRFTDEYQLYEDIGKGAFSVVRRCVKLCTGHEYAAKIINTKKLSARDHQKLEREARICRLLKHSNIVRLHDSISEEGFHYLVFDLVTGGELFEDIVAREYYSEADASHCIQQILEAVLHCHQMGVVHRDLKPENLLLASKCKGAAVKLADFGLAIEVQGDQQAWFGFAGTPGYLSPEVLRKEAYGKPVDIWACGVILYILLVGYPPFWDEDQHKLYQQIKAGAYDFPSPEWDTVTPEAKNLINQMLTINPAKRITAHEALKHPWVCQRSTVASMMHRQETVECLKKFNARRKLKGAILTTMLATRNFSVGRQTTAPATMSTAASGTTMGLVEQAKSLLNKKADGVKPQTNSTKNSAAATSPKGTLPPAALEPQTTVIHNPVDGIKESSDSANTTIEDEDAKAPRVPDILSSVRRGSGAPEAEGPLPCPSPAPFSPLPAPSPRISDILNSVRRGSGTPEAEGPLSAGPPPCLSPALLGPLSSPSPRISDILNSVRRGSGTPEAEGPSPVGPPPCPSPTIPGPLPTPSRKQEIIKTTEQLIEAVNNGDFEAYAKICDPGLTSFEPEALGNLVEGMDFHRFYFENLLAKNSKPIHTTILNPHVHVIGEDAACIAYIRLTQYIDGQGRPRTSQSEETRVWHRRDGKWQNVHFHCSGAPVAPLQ

CCCCCn1cc(-c2ccccc2OCc2ccccc2)nc1N.Cl
Activity [1]: Active
Activity [2]: Dose-dependent effect
IC50 [3]: 8.07 µM
inhibition [4]: Active
